Experiment [1] concerns Escherichia coli. Put plainly: Antibacterial activity against Escherichia coli measured at MIC after 18 hrs by halo zone test. The format is functional. In a few lines: (§1)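 Disk diffusion. Strains subcultured 18 h at 37 °C in BHI, then suspended in saline by McFarland to about 10⁵ CFU/mL. Suspension mixed 1:1 with antibiotic agar at 40 °C and plated. 6.0 mm paper disks loaded with dilutions from a DMSO stock (1 mg per 100 of DMSO). Incubated 18 h at 36 °C. Inhibition zone (mm) measured at the MIC. Amoxicillin and DMSO disks as controls.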

Experiment [2] has as its system Streptococcus pyogenes. Nature of the experiment: Antibacterial activity against Streptococcus pyogenes after 18 hrs by macro-dilution test. Type of experiment: functional. In a few lines: (§2)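 Tube macro-dilution. Compounds in DMSO serially diluted to final […]. 24 h old inoculum added to each tube. Standard inoculum […]. Incubated 18 h at 37 °C. MIC is the lowest concentration with no visible growth, read visually. DMSO negative and amoxicillin positive controls.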

In experiment [3] the test system is Salmonella typhimurium. Put plainly: Antibacterial activity against Salmonella Typhimurium measured at MIC after 18 hrs by halo zone test. The format is functional, Salmonella enterica subsp. enterica serovar Typhimurium. In a few lines:
as §1

Experiment [4] concerns Salmonella typhimurium. Nature of the experiment: Antibacterial activity against Salmonella Typhimurium after 18 hrs by macro-dilution test. Type of experiment: functional, Salmonella enterica subsp. enterica serovar Typhimurium. The following applies: Salmonella enterica. The essentials:
as §2

Experiment [5] relates to Staphylococcus aureus. Put plainly: Antibacterial activity against Staphylococcus aureus after 18 hrs by macro-dilution test. The format is functional. In a few lines: as §2
For experiment [6], the system named is Escherichia coli. Put plainly: Antibacterial activity against Escherichia coli after 18 hrs by macro-dilution test. Type of experiment: functional. The essentials: as §2
For experiment [7], the system named is Streptococcus pyogenes. Put plainly: Antibacterial activity against Streptococcus pyogenes measured at MIC after 18 hrs by halo zone test. Type of experiment: functional. In a few lines:
as §1

The subject of experiment [8] is Staphylococcus aureus. Put plainly: Antibacterial activity against Staphylococcus aureus measured at MIC after 18 hrs by halo zone test. Type of experiment: functional. The essentials: as §1

In brackets after ≈: the same amount, converted by molar mass.

As for `Cc1cccc2cc(/C=N/NC(=S)NC3CCCCC3)c(Cl)nc12`, the “inhibition zone (IZ)” value amounted to 21.27 mm in the experiment on Escherichia coli [1], 15.66 mm with Salmonella typhimurium [3], 11.08 mm in the experiment on Streptococcus pyogenes [7] and 12.75 mm with Staphylococcus aureus [8]. In addition, the MIC with Streptococcus pyogenes [2] was 256 µg/mL (≈ 709 µM); in the experiment with Salmonella typhimurium [4], 256 µg/mL (≈ 709 µM); with Staphylococcus aureus [5], 128 µg/mL (≈ 355 µM); against Escherichia coli [6], 128 µg/mL (≈ 355 µM).

For the molecule `S=C(N/N=C/c1cc2cccc(Cl)c2nc1Cl)NC1CCCC1`, the “inhibition zone (IZ)” value was 17.18 mm in the experiment on Escherichia coli [1], 15.17 mm in the experiment on Salmonella typhimurium [3], 13.15 mm in the experiment with Streptococcus pyogenes [7] and 17.68 mm with Staphylococcus aureus [8]. Besides, the MIC amounted to 256 µg/mL (≈ 697 µM) against Streptococcus pyogenes [2], 128 µg/mL (≈ 348 µM) in the experiment on Salmonella typhimurium [4], 128 µg/mL (≈ 348 µM) against Staphylococcus aureus [5] and 256 µg/mL (≈ 697 µM) in the experiment with Escherichia coli [6].

For the molecule `S=C(N/N=C/c1cc2cccc(Cl)c2nc1Cl)NC1CCCCC1`, the “inhibition zone (IZ)” value amounted to 15.23 mm in the experiment with Escherichia coli [1], 15.72 mm with Salmonella typhimurium [3], 13.73 mm with Streptococcus pyogenes [7] and 17.23 mm in the experiment on Staphylococcus aureus [8]. In addition, the MIC against Streptococcus pyogenes [2] was 128 µg/mL (≈ 336 µM); in the experiment on Salmonella typhimurium [4], 256 µg/mL (≈ 671 µM); against Staphylococcus aureus [5] it was 64 µg/mL (≈ 168 µM); with Escherichia coli [6], 256 µg/mL (≈ 671 µM).

On to `Cc1cccc2cc(/C=N/NC(=S)NC3CCCCCCC3)c(Cl)nc12`, for which the “inhibition zone (IZ)” value in the experiment with Escherichia coli [1] is listed as 16.61 mm; in the experiment on Salmonella typhimurium [3] it was 22.51 mm; in the experiment on Streptococcus pyogenes [7], 14.45 mm; in the experiment with Staphylococcus aureus [8], 15.78 mm. Besides, the MIC in the experiment on Streptococcus pyogenes [2] came out at 128 µg/mL (≈ 329 µM); against Salmonella typhimurium [4], 128 µg/mL (≈ 329 µM); against Staphylococcus aureus [5] it was 256 µg/mL (≈ 658 µM); against Escherichia coli [6], 256 µg/mL (≈ 658 µM).

For `CC(=O)N1N=C(N(C(C)=O)C2CCCCCCC2)SC1c1cc2cccc(Cl)c2nc1Cl` (stereo unspecified), the “inhibition zone (IZ)” value with Escherichia coli [1] is recorded as 16.36 mm; in the experiment with Salmonella typhimurium [3], 18.54 mm; in the experiment with Streptococcus pyogenes [7], 17.94 mm; in the experiment on Staphylococcus aureus [8] it was 17.62 mm. Moreover, the MIC was 128 µg/mL (≈ 259 µM) in the experiment on Streptococcus pyogenes [2], 64 µg/mL (≈ 130 µM) against Salmonella typhimurium [4], 64 µg/mL (≈ 130 µM) against Staphylococcus aureus [5] and 64 µg/mL (≈ 130 µM) with Escherichia coli [6].

As for `CC(=O)N(C1=NN(C(C)=O)C(c2cc3cccc(Cl)c3nc2Cl)S1)c1cc(F)ccc1F` (stereo unspecified), the “inhibition zone (IZ)” value in the experiment with Escherichia coli [1] is 16.45 mm; in the experiment on Salmonella typhimurium [3], 17.59 mm; in the experiment with Streptococcus pyogenes [7], 13.92 mm; in the experiment on Staphylococcus aureus [8], 12.99 mm. For the same molecule, the MIC against Streptococcus pyogenes [2], in the experiment with Salmonella typhimurium [4], in the experiment on Staphylococcus aureus [5] and in the experiment with Escherichia coli [6] was 64 µg/mL (≈ 129 µM) in each case.

For the molecule `NC(=S)N/N=C/c1cc2ccccc2nc1Cl`, the “inhibition zone (IZ)” value is reported as 17.76 mm in the experiment with Escherichia coli [1], 12.42 mm with Salmonella typhimurium [3], 16.97 mm with Streptococcus pyogenes [7] and 11.67 mm in the experiment on Staphylococcus aureus [8]. The MIC with Streptococcus pyogenes [2] came out at 64 µg/mL (≈ 242 µM); in the experiment on Salmonella typhimurium [4] it was 128 µg/mL (≈ 483 µM); with Staphylococcus aureus [5], 128 µg/mL (≈ 483 µM); with Escherichia coli [6], 256 µg/mL (≈ 967 µM).

On to `Cc1ccccc1NC(=S)N/N=C/c1cc2cccc(C)c2nc1Cl`, for which the “inhibition zone (IZ)” value turned out to be 15.17 mm in the experiment with Escherichia coli [1], 13.94 mm in the experiment on Salmonella typhimurium [3], 18.81 mm with Streptococcus pyogenes [7] and 14.8 mm in the experiment on Staphylococcus aureus [8]. For the same molecule, the minimum inhibitory concentration (MIC) against Streptococcus pyogenes [2] was 64 µg/mL (≈ 173 µM); in the experiment on Salmonella typhimurium [4], 32 µg/mL (≈ 86.7 µM); against Staphylococcus aureus [5], 32 µg/mL (≈ 86.7 µM); against Escherichia coli [6], 64 µg/mL (≈ 173 µM).

Regarding `Cc1ccc(NC(=S)N/N=C/c2cc3ccccc3nc2Cl)cc1`, the “inhibition zone (IZ)” value in the experiment with Escherichia coli [1] was 16.65 mm; with Salmonella typhimurium [3], 18.02 mm; with Streptococcus pyogenes [7] it was 17.43 mm; in the experiment on Staphylococcus aureus [8] it was 17.93 mm. Moreover, the MIC in the experiment with Streptococcus pyogenes [2] amounted to 32 µg/mL (≈ 90.2 µM); against Salmonella typhimurium [4] it was 64 µg/mL (≈ 180 µM); in the experiment on Staphylococcus aureus [5], 32 µg/mL (≈ 90.2 µM); in the experiment on Escherichia coli [6] it was 64 µg/mL (≈ 180 µM).

In the case of `S=C(N/N=C/c1cc2ccccc2nc1Cl)NC1CCCCCCC1`, the “inhibition zone (IZ)” value is on record as 13.23 mm in the experiment with Escherichia coli [1], 19.73 mm with Salmonella typhimurium [3], 13.67 mm in the experiment with Streptococcus pyogenes [7] and 9.9 mm in the experiment on Staphylococcus aureus [8]. Also, the MIC in the experiment on Streptococcus pyogenes [2] came to 128 µg/mL (≈ 341 µM); in the experiment on Salmonella typhimurium [4], 128 µg/mL (≈ 341 µM); against Staphylococcus aureus [5] it was 256 µg/mL (≈ 683 µM); against Escherichia coli [6] it was 256 µg/mL (≈ 683 µM).

On to `CC(=O)NC1=NN(C(C)=O)C(c2cc3ccccc3nc2Cl)S1` (stereo unspecified), for which the “inhibition zone (IZ)” value was 17.76 mm in the experiment on Escherichia coli [1], 13.42 mm with Salmonella typhimurium [3], 16.97 mm in the experiment with Streptococcus pyogenes [7] and 15.67 mm in the experiment with Staphylococcus aureus [8]. The MIC in the experiment on Streptococcus pyogenes [2], in the experiment on Salmonella typhimurium [4], against Staphylococcus aureus [5] and in the experiment on Escherichia coli [6] was 64 µg/mL (≈ 183 µM) in each case.

Regarding `NC(=S)N/N=C/c1cc2cccc(Cl)c2nc1Cl`, the “inhibition zone (IZ)” value in the experiment on Escherichia coli [1] is recorded as 15.8 mm; in the experiment with Salmonella typhimurium [3], 16.66 mm; in the experiment on Streptococcus pyogenes [7], 19.58 mm; in the experiment with Staphylococcus aureus [8] it was 21.13 mm. Moreover, the MIC in the experiment with Streptococcus pyogenes [2] came out at 64 µg/mL (≈ 214 µM); against Salmonella typhimurium [4], 128 µg/mL (≈ 428 µM); against Staphylococcus aureus [5], 64 µg/mL (≈ 214 µM); against Escherichia coli [6] it was 128 µg/mL (≈ 428 µM).

On to `Cc1cccc2cc(/C=N/NC(=S)Nc3ccc([N+](=O)[O-])cc3)c(Cl)nc12`, for which the “inhibition zone (IZ)” value turned out to be 17.48 mm in the experiment on Escherichia coli [1], 14.23 mm with Salmonella typhimurium [3], 13.27 mm with Streptococcus pyogenes [7] and 17.31 mm in the experiment on Staphylococcus aureus [8]. Also, the MIC in the experiment on Streptococcus pyogenes [2] was found to be 32 µg/mL (≈ 80 µM); in the experiment with Salmonella typhimurium [4], 64 µg/mL (≈ 160 µM); against Staphylococcus aureus [5], 64 µg/mL (≈ 160 µM); against Escherichia coli [6], 32 µg/mL (≈ 80 µM).

Consider `CC(=O)NC1=NN(C(C)=O)C(c2cc3cccc(Cl)c3nc2Cl)S1` (stereo unspecified), for which the “inhibition zone (IZ)” value in the experiment with Escherichia coli [1] was determined as 16.72 mm; with Salmonella typhimurium [3], 17.27 mm; with Streptococcus pyogenes [7], 19.91 mm; in the experiment on Staphylococcus aureus [8], 18.13 mm. Besides, the MIC with Streptococcus pyogenes [2], against Salmonella typhimurium [4], in the experiment with Staphylococcus aureus [5] and against Escherichia coli [6] was 64 µg/mL (≈ 167 µM) throughout.

As for `CC(=O)N(C1=NN(C(C)=O)C(c2cc3cccc(C)c3nc2Cl)S1)c1ccc(C)cc1` (stereo unspecified), the “inhibition zone (IZ)” value came out at 18.16 mm with Escherichia coli [1], 17.27 mm in the experiment on Salmonella typhimurium [3], 18.32 mm in the experiment with Streptococcus pyogenes [7] and 18.92 mm in the experiment with Staphylococcus aureus [8]. Besides, the MIC with Streptococcus pyogenes [2], with Salmonella typhimurium [4], with Staphylococcus aureus [5] and in the experiment with Escherichia coli [6] was 64 µg/mL (≈ 141 µM) in each case.

As for `Cc1ccccc1NC(=S)N/N=C/c1cc2cccc(Cl)c2nc1Cl`, the “inhibition zone (IZ)” value in the experiment with Escherichia coli [1] is on record as 13.47 mm; with Salmonella typhimurium [3], 10.53 mm; in the experiment with Streptococcus pyogenes [7], 10.26 mm; with Staphylococcus aureus [8], 18.9 mm. Besides, the MIC in the experiment on Streptococcus pyogenes [2] is 64 µg/mL (≈ 164 µM); in the experiment on Salmonella typhimurium [4], 32 µg/mL (≈ 82.2 µM); with Staphylococcus aureus [5], 32 µg/mL (≈ 82.2 µM); in the experiment on Escherichia coli [6], 64 µg/mL (≈ 164 µM).

As to `CC(=O)N1N=C(N(C(C)=O)C2CCCCCCC2)SC1c1cc2ccccc2nc1Cl` (stereo unspecified), the “inhibition zone (IZ)” value with Escherichia coli [1] was determined as 17.86 mm; with Salmonella typhimurium [3], 18.82 mm; in the experiment on Streptococcus pyogenes [7], 14.33 mm; in the experiment with Staphylococcus aureus [8], 14.57 mm. Moreover, the MIC in the experiment on Streptococcus pyogenes [2] came to 128 µg/mL (≈ 279 µM); with Salmonella typhimurium [4], 64 µg/mL (≈ 139 µM); against Staphylococcus aureus [5] it was 128 µg/mL (≈ 279 µM); with Escherichia coli [6] it was 256 µg/mL (≈ 558 µM).

For the origin of these results see ChEMBL document CHEMBL1799921, “3-(1,3,4-Thiadiazole-2-yl)quinoline derivatives: synthesis, characterization and anti-microbial activity” (Eur J Med Chem, 2011).
